By pKa is commonly meant the negative logarithm of the acid dissociation constant.

Data set [1] deals with HCT116N cells (MMR-proficient) and HCT116O cells (MMR-deficient). It is filed as cell-based.
Data set [2] relates to HCT116N and HCT116O cells. Kind of data set: MTT cytotoxicity assay. The data set is classed as cell-based. The note with it: 72 h. In short, it runs like this: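 HCT116N and HCT116O cells are seeded at 50,000 cells/well in 96-well format and exposed to test compound for 72 h. MTT labelling follows for 4 h at 37 °C under 5% CO2, and formazan is dissolved in acidified SDS. The read-out is A570 minus A690 background. Percent viability is formazan of treated over untreated cells. Differential cytotoxicity is the difference in percent viability between the two lines.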
For orientation: Formazan colour is commonly taken as a measure of viable cells.

Data set [3] is described as follows: Metalloinsertor pH titrations. It is filed as physicochemical. The note with it: chrysi immine proton; ambient temperature, 0.1 M NaCl; racemic mixtures. A digest of the protocol: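 Test compound at 25 μM in 0.1 M NaCl is titrated from about pH 4.5 to 10.5 and back with 6 mM NaOH or 10 mM HCl, with pH followed by electrode. A UV-vis spectrum is recorded after each addition. Absorbance at one strongly changing wavelength is plotted against pH, and pKa is taken from the inflection of the sigmoid. Values from three separate experiments are pooled and averaged.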

In data set [4] the test system is DNA hairpin 5′-[…]-3′ with CC mismatch. Kind of data set: Covalent DNA binding assay. The note with it: 30 min at 37 °C; neutral phosphate buffer or 5 mM glutathione.
The test system of data set [5] is HCT116O cells (MMR-deficient). Kind of data set: Cell death mode flow cytometry assay. The data set is classed as cell-based. The note with it: 72 h. A digest of the protocol: (§1)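 HCT116 cells, grown in RPMI 1640 with 10% FBS, glutamine, non-essential amino acids, pyruvate, penicillin/streptomycin and 400 μg/mL G418 at 37 °C under 5% CO2, are exposed to test compound (0–0.5 μM) for 72 h. They are then trypsinized, washed in cold PBS, pelleted and resuspended in PBS at 10^6 cells/mL. Staining is 30 min with propidium iodide (1 μg/mL final) plus YO-PRO-1 (50 nM final). Flow-cytometry events are gated as live, apoptotic, necrotic or dead.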

In data set [6] the test system is HCT116N cells (MMR-proficient). Description: Cell death mode flow cytometry assay. It is filed as cell-based. The note with it: 72 h. A digest of the protocol:
as §1
For orientation: In flow cytometry, cells or beads pass a laser one at a time.

The subject of data set [7] is matched sites in the DNA duplex. Kind of data set: Binding competition gels with [Rh. The note with it: competition with 4 μM [Rh(bpy)2(phi)]3+; up to 1:15 DNA:complex; data not shown.
Data set [8] deals with 36-mer DNA duplex containing a CC mismatch. The data set is classed as binding.

Regarding `N.N.[Cl][Pt][Cl]` [cisplatin, cis-diamminedichloroplatinum, reference compound], the “concentration required for optimal biological activity” value in data set [1] stood at 6 μM.
For “[Rh(HDPA)2(chrysi)]^3+ [reference compound]”, the “optimal concentration for differential cytotoxicity” value in data set [2] worked out at 25000 nM. In addition, the “concentration required for optimal differential activity” value in data set [1] was found to be 10 µM.
Turning to “[Rh(chrysi)(phen)(DPE)]Cl2 [[Rh(chrysi)(phen)(DPE)]^2+]”, in data set [2], the “optimal concentration for differential cytotoxicity” value turned out to be 6000 nM. For the same molecule, the pKa in data set [3] was determined as 8.7 ± 0.2. In addition, in data set [1], the “concentration required for optimal differential activity” value was found to be 3 µM; the “differential inhibition (difference in %BrdU incorporation between HCT116N and HCT116O cells)” value is listed as 55 ± 2%.
For the molecule “[Rh(chrysi)(phen)(PPE)]Cl2 [[Rh(chrysi)(phen)(PPE)]^2+]”, the “optimal concentration for differential cytotoxicity” value in data set [2] is listed as 720 nM. Moreover, in data set [3], the pKa was 8.9 ± 0.4. Moreover, in data set [1], the “concentration required for optimal differential activity” value was found to be 1 µM; the “differential inhibition (difference in %BrdU incorporation between HCT116N and HCT116O cells)” value amounted to 53 ± 7%. For the same molecule, the “covalent DNA binding” value in data set [4] is “no covalent DNA binding”.
With “[Rh(chrysi)(phen)(PPO)]Cl2 [[Rh(chrysi)(phen)(PPO)]^2+]”, in data set [5] (0.2 or 0.5 μM, HCT116O versus HCT116N), the “mode of cell death” value is recorded as “induces necrosis preferentially in the MMR-deficient HCT116O cell line”. Also, the live cells in data set [5] (HCT116O, 0.2 μM) is 28 ± 6%; in data set [6] (0.2 μM), 57 ± 7%. In addition, the necrotic cells in data set [5] (HCT116O, 0.2 μM) is 13 ± 2%. The “cells in the apoptotic region” value in data set [5] (HCT116O, following metalloinsertor treatment) amounted to 17 ± 7%; in data set [6] (following metalloinsertor treatment), 25 ± 7%. Further, the “optimal concentration for differential cytotoxicity” value in data set [2] is recorded as 320 nM. Further, the pKa in data set [3] stood at 8.3 ± 0.3. Besides, the “concentration required for optimal differential activity” value in data set [1] was found to be 0.3 µM. The “differential inhibition (difference in %BrdU incorporation between HCT116N and HCT116O cells)” value in data set [1] stood at 62 ± 2%.
For “[Rh(chrysi)(phen)(PyOctanol)]Cl2 [[Rh(chrysi)(phen)(PyOctanol)]^2+]”, the “optimal concentration for differential cytotoxicity” value in data set [2] turned out to be 480 nM.
For the molecule Δ-[Rh(chrysi)(phen)(DPE)]^2+, the “binding at matched sites” value in data set [7] is “no binding at matched sites”. Also, the “lower binding affinity for mismatched DNA as compared to Δ-[Rh(bpy)2(chrysi)]3+” value in data set [8] is on record as roughly 5 fold.
As for Λ-[Rh(chrysi)(phen)(DPE)]^2+, the “binding at matched sites” value in data set [7] is recorded as “no binding at matched sites”.

(Values after publication PMC4195389 (Journal of the American Chemical Society, 2014).)
